Publication PMC7668563 (International journal of molecular biology (Edmond, Okla.), 2020)
Where two headings read alike, the source gives them in different places.

Key:
[1] = target: T1, apo-human transferrin (apo-hTf) (Homo sapiens, UniProt P02787); test: Fluorescence quenching of apo-hTf; type: binding; conditions: for biomolecular quenching rate constant kq: kq=Ksv/τ0; for Stern-Volmer quenching constant Ksv / number of binding sites n: pH 7.4; for quenching association constant Ka: pH 7.4, modified Stern-Volmer
Method in brief: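 Intrinsic fluorescence of apo-hTf in Tris-HCl pH 7.4 was titrated with test compound (Tris-HCl/2% DMSO). Conditions: excitation 280 nm, emission 290–500 nm, slits 10/5 nm, 1.0 cm quartz cell, at 296, 303, 310 and 317 K, triplicate titrations. Intensities were corrected for inner filter effect using absorbances at excitation and emission wavelengths. Ksv came from Stern-Volmer plots of F0/F vs [Q]; kq = Ksv/τ0 (τ0 ~1.0×10−8); Ka and n came from the modified Stern-Volmer equation.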

[2] = target: T1, apo-human transferrin (apo-hTf); test: Thermodynamic parameters of apo-hTf complex formation; type: binding; conditions: for ∆H° / ∆S°: pH 7.4, from Ksv at 296-317 K
Method in brief: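 Ksv values were obtained from apo-hTf fluorescence quenching at pH 7.4 at 296, 303, 310 and 317 K. ΔH°, ΔS° and ΔG° were derived from linear regression of ln(Ksv) vs 1/T (Van't Hoff equation).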

[3] = system: human colorectal adenocarcinoma cell line, HT-29; conditions: cited from earlier work
[4] = target: T1, apo-human transferrin (apo-hTf); test: Fluorescence resonance energy transfer; type: binding; conditions: for Förster critical energy transfer distance R0 / binding distance r (donor-acceptor): k^2=2/3, n=1.336, ØD=0.118; for efficiency of energy transfer E: room temperature, 1.0×10^−5 mol L^−1 each
Method in brief: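 Emission spectrum of 1.0×10−5 mol L−1 apo-hTf and absorption spectrum of 1.0×10−5 mol L−1 test compound were recorded in 20 mM Tris-HCl pH 7.4 at room temperature, 260–450 nm, and their spectral overlap determined. E was calculated from apo-hTf fluorescence without and with equimolar test compound. R0 and donor–acceptor distance r came from Förster equations.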

[5] = system: human breast adenocarcinoma cell line, MCF-7; conditions: cited from earlier work
[6] = target: T1, apo-human transferrin (apo-hTf); test: Far-UV circular dichroism titration of apo-hTf, secondary structure content
Method in brief: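 Apo-hTf (4.0×10−7 mol L−1) in 2 mM Tris-HCl pH 7.4 was titrated with a 1.0×10−3 mol L−1 stock of test compound in Tris-HCl/2% DMSO, to final 0–2.4×10−6 mol L−1. Far-UV CD was recorded from 190–250 nm under nitrogen in a 1.0 cm cell: six scans at 100 nm/min. Baseline was buffer ± DMSO at room temperature. α-Helix was derived from MRE at 208 nm; β-sheet and random coil by the CD-RRG method.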

[7] = target: T1, apo-human transferrin (apo-hTf); test: UV-Vis absorbance titration of apo-hTf; type: binding; conditions: for Ka at 280 nm: absorbance at 280 nm; for Association constants, Ka, 280 nm: absorbance of apo-hTf at 280 nm

T1 sequence (P02787 20-698): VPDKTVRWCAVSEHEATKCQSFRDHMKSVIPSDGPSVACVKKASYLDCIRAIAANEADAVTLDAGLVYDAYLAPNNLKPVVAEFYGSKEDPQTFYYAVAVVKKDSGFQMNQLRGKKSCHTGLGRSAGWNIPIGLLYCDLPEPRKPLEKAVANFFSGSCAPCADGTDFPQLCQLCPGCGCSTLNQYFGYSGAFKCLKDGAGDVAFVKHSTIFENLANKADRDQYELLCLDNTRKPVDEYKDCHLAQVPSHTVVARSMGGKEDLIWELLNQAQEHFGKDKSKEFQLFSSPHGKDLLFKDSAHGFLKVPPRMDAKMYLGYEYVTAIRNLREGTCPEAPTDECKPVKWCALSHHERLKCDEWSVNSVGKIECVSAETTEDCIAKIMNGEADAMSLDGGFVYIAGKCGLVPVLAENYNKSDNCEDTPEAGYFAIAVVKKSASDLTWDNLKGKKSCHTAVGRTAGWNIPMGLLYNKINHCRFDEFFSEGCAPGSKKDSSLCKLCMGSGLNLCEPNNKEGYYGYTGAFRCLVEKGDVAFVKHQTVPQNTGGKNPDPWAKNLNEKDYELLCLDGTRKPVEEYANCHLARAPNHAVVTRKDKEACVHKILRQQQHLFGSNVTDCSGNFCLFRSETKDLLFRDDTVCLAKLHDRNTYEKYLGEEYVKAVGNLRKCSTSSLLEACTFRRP

[Cl-].[Cl-].[Mo+4].c1cc[cH-]c1.c1cc[cH-]c1 [Cp2MoCl2]
biomolecular quenching rate constant kq ([1]; 296 K): 1.51e+11 M⁻¹ s⁻¹
Stern-Volmer quenching constant Ksv ([1]; 296 K): 1510 M⁻¹
number of binding sites n ([1]; 296 K): 1.26
quenching association constant Ka ([1]; 296 K): 19300 M⁻¹
biomolecular quenching rate constant kq ([1]; 303 K): 1.59e+11 M⁻¹ s⁻¹
Stern-Volmer quenching constant Ksv ([1]; 303 K): 1590 M⁻¹
number of binding sites n ([1]; 303 K): 1.23
quenching association constant Ka ([1]; 303 K): 15800 M⁻¹
biomolecular quenching rate constant kq ([1]; 310 K): 1.81e+11 M⁻¹ s⁻¹
Stern-Volmer quenching constant Ksv ([1]; 310 K): 1810 M⁻¹
number of binding sites n ([1]; 310 K): 1.19
quenching association constant Ka ([1]; 310 K): 12100 M⁻¹
biomolecular quenching rate constant kq ([1]; 317 K): 2.05e+11 M⁻¹ s⁻¹
Stern-Volmer quenching constant Ksv ([1]; 317 K): 2050 M⁻¹
number of binding sites n ([1]; 317 K): 1.16
quenching association constant Ka ([1]; 317 K): 9500 M⁻¹
∆G° ([2]; 296 K): -4.293 kcal/mol
∆G° ([2]; 303 K): -4.46 kcal/mol
∆G° ([2]; 310 K): -4.625 kcal/mol
∆G° ([2]; 317 K): -4.792 kcal/mol
∆H° [2]: 2.768 kcal/mol
∆S° [2]: 99.78 J/mol K
IC50 ([3]; read-out: IC50 (±SD), HT-29, ref 21): 2600 µM
Förster critical energy transfer distance R0 [4]: 3.38 nm
binding distance r (donor-acceptor) [4]: 4.44 nm
efficiency of energy transfer E [4]: 0.162
IC50 (±SD), MCF-7 [5]: proliferative activity
IC50 (±SD), MCF-7 ([5]; listed as Cp^2MoCl^2): Proliferative[21],[68]
other secondary structure content of apo-hTf ([6]; compound concentration 0.4 (M)): 19.3%
random coil content of apo-hTf ([6]; compound concentration 0.4 (M)): 33.9%
α-helix content of apo-hTf ([6]; compound concentration 0.4 (M)): 28.7%
β-sheet content of apo-hTf ([6]; compound concentration 0.4 (M)): 18.1%
other secondary structure content of apo-hTf ([6]; compound concentration 0.8 (M)): 19.4%
random coil content of apo-hTf ([6]; compound concentration 0.8 (M)): 34%
α-helix content of apo-hTf ([6]; compound concentration 0.8 (M)): 28.3%
β-sheet content of apo-hTf ([6]; compound concentration 0.8 (M)): 18.3%
other secondary structure content of apo-hTf ([6]; compound concentration 1.2 (M)): 19.9%
random coil content of apo-hTf ([6]; compound concentration 1.2 (M)): 34.1%
α-helix content of apo-hTf ([6]; compound concentration 1.2 (M)): 27.6%
β-sheet content of apo-hTf ([6]; compound concentration 1.2 (M)): 18.4%
other secondary structure content of apo-hTf ([6]; compound concentration 1.6 (M)): 20%
random coil content of apo-hTf ([6]; compound concentration 1.6 (M)): 34.3%
α-helix content of apo-hTf ([6]; compound concentration 1.6 (M)): 27.1%
β-sheet content of apo-hTf ([6]; compound concentration 1.6 (M)): 18.6%
other secondary structure content of apo-hTf ([6]; compound concentration 2 (M)): 20.1%
random coil content of apo-hTf ([6]; compound concentration 2 (M)): 34.5%
α-helix content of apo-hTf ([6]; compound concentration 2 (M)): 26.5%
β-sheet content of apo-hTf ([6]; compound concentration 2 (M)): 18.9%
other secondary structure content of apo-hTf ([6]; compound concentration 2.4 (M)): 20.2%
random coil content of apo-hTf ([6]; compound concentration 2.4 (M)): 34.7%
α-helix content of apo-hTf ([6]; compound concentration 2.4 (M)): 25.8%
β-sheet content of apo-hTf ([6]; compound concentration 2.4 (M)): 19.3%
Ka at 280 nm [7]: 3060 M⁻¹
Ka at 361 nm ([7]; absorbance at 361 nm): 3090 M⁻¹
Association constants, Ka, 280 nm ([7]; pH 7.4): 3.06 10^3 M^−1
Association constants, Ka, 361 nm ([7]; absorbance of apo-hTf at 361 nm, pH 7.4): 3.09 10^3 M^−1

[Cl-].[Cl-].[Ti+4].c1cc[cH-]c1.c1cc[cH-]c1 [Cp2TiCl2, titanocene dichloride]
biomolecular quenching rate constant kq ([1]; 296 K): 1.53e+11 M⁻¹ s⁻¹
Stern-Volmer quenching constant Ksv ([1]; 296 K): 1530 M⁻¹
number of binding sites n ([1]; 296 K): 1.11
quenching association constant Ka ([1]; 296 K): 4500 M⁻¹
biomolecular quenching rate constant kq ([1]; 303 K): 1.68e+11 M⁻¹ s⁻¹
Stern-Volmer quenching constant Ksv ([1]; 303 K): 1680 M⁻¹
number of binding sites n ([1]; 303 K): 1.09
quenching association constant Ka ([1]; 303 K): 4100 M⁻¹
biomolecular quenching rate constant kq ([1]; 310 K): 1.76e+11 M⁻¹ s⁻¹
Stern-Volmer quenching constant Ksv ([1]; 310 K): 1760 M⁻¹
number of binding sites n ([1]; 310 K): 1.07
quenching association constant Ka ([1]; 310 K): 3600 M⁻¹
biomolecular quenching rate constant kq ([1]; 317 K): 1.93e+11 M⁻¹ s⁻¹
Stern-Volmer quenching constant Ksv ([1]; 317 K): 1930 M⁻¹
number of binding sites n ([1]; 317 K): 1.05
quenching association constant Ka ([1]; 317 K): 3100 M⁻¹
∆G° ([2]; 296 K): -4.316 kcal/mol
∆G° ([2]; 303 K): -4.465 kcal/mol
∆G° ([2]; 310 K): -4.613 kcal/mol
∆G° ([2]; 317 K): -4.761 kcal/mol
∆H° [2]: 1.94 kcal/mol
∆S° [2]: 88.48 J/mol K
IC50 ([3]; read-out: IC50 (±SD), HT-29, ref 82): 413 µM
Förster critical energy transfer distance R0 [4]: 5.03 nm
binding distance r (donor-acceptor) [4]: 6.77 nm
efficiency of energy transfer E [4]: 0.144
IC50 ([5]; read-out: IC50 (±SD), MCF-7, ref 82): 570 µM
other secondary structure content of apo-hTf ([6]; compound concentration 0.4 (M)): 18.9%
random coil content of apo-hTf ([6]; compound concentration 0.4 (M)): 33.8%
α-helix content of apo-hTf ([6]; compound concentration 0.4 (M)): 29.3%
β-sheet content of apo-hTf ([6]; compound concentration 0.4 (M)): 18%
other secondary structure content of apo-hTf ([6]; compound concentration 0.8 (M)): 18.9%
random coil content of apo-hTf ([6]; compound concentration 0.8 (M)): 33.8%
α-helix content of apo-hTf ([6]; compound concentration 0.8 (M)): 29.1%
β-sheet content of apo-hTf ([6]; compound concentration 0.8 (M)): 18.2%
other secondary structure content of apo-hTf ([6]; compound concentration 1.2 (M)): 18.8%
random coil content of apo-hTf ([6]; compound concentration 1.2 (M)): 33.9%
α-helix content of apo-hTf ([6]; compound concentration 1.2 (M)): 29%
β-sheet content of apo-hTf ([6]; compound concentration 1.2 (M)): 18.3%
other secondary structure content of apo-hTf ([6]; compound concentration 1.6 (M)): 18.9%
random coil content of apo-hTf ([6]; compound concentration 1.6 (M)): 33.9%
α-helix content of apo-hTf ([6]; compound concentration 1.6 (M)): 28.8%
β-sheet content of apo-hTf ([6]; compound concentration 1.6 (M)): 18.4%
other secondary structure content of apo-hTf ([6]; compound concentration 2 (M)): 18.9%
random coil content of apo-hTf ([6]; compound concentration 2 (M)): 34%
α-helix content of apo-hTf ([6]; compound concentration 2 (M)): 28.6%
β-sheet content of apo-hTf ([6]; compound concentration 2 (M)): 18.5%
other secondary structure content of apo-hTf ([6]; compound concentration 2.4 (M)): 19%
random coil content of apo-hTf ([6]; compound concentration 2.4 (M)): 34%
α-helix content of apo-hTf ([6]; compound concentration 2.4 (M)): 28.4%
β-sheet content of apo-hTf ([6]; compound concentration 2.4 (M)): 18.6%
Ka at 280 nm [7]: 2890 M⁻¹
Association constants, Ka, 280 nm ([7]; pH 7.4): 2.89 10^3 M^−1
